From ChEMBL document CHEMBL1149395, “Beta-substituted cyclohexanecarboxamide: a nonpeptidic framework for the design of potent inhibitors of cathepsin K” (J Med Chem, 2006) come the findings set out here.

By CL/F is commonly meant the apparent clearance, not corrected for the fraction that reaches the circulation. In general, bioavailability refers to dose-corrected exposure relative to a reference, in per cent. One may read the pIC50 as −log10 of the IC50, conventionally taken in molar units. For orientation: half-life means how long it takes for the measured level to halve. The clearance is a measure of how efficiently the substance is removed, as volume per time.

pIC50: −log10 of the molar value. Bounds are passed on as bounds.

Data set [1] can be described thus: Plasma clearance in dog at 5 mL/kg, po. The class given is ADME, organism-based, Canis lupus familiaris. In a few lines:
(§1)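 Single compounds given orally as suspensions in 1% methocel to animals fasted overnight, dosed in the morning. Oral dosing volumes were 10 mL/kg for rats, 5 mL/kg for dogs and 1 mL/kg for monkeys. Intravenous comparison dosing went via the jugular vein in PEG-200/H₂O (3:2) at 1 mL/kg. Plasma was sampled at regular intervals, precipitated with 1.5 volumes of acetonitrile, centrifuged and analysed by LC-MS.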

Data set [2] is described as follows: Oral bioavailability in squirrel monkey at 1 mL/kg, po. The class given is ADME, organism-based, Saimiri sciureus. The following applies: in vivo. In a few lines:
as §1

Data set [3] in a line: Oral bioavailability in dogs at 5 mL/kg, po. The class given is ADME, organism-based, Canis lupus familiaris. The following applies: dog, in vivo. In a few lines: as §1
Data set [4] can be described thus: Plasma clearance in squirrel monkey at 1 mL/kg, po. The class given is ADME, organism-based, Saimiri sciureus. In a few lines: as §1
The target of data set [5] is Cathepsin (L and K) (Homo sapiens) (UniProt P43235+P07711). As to the kind of experiment: Selectivity for Cathepsin L over Cathepsin K. Format: protein assay.
Data set [6] has as its target Cathepsin (B and K) (Homo sapiens) (UniProt P43235+P07858). As to the kind of experiment: Selectivity for Cathepsin B over Cathepsin K. The class given is protein assay.
For a further data set, the species on record is Oryctolagus cuniculus. As to the kind of experiment: Effect on degradation of collagen in bovine bone by rabbit osteoclast. Format: functional.
Data set [7] can be described thus: Half life in dog at 5 mL/kg, po. Format: ADME, organism-based, Canis lupus familiaris. The following applies: in vivo. In a few lines: as §1
Data set [8] addresses Cathepsin (S and K) (Homo sapiens) (UniProt P25774+P43235). As to the kind of experiment: Selectivity for Cathepsin S over Cathepsin K. The class given is protein assay.
Data set [9] is described as follows: Half life in rat at 10 mL/kg, po. The class given is ADME, organism-based. The settings on record: Sprague-Dawley, in vivo. In a few lines:
as §1

Data set [10] is described as follows: Half life in squirrel monkey at 1 mL/kg, po. Format: ADME, organism-based, Saimiri sciureus. The following applies: in vivo. In a few lines: as §1
Data set [11] concerns the target Cathepsin K (Homo sapiens, UniProt P43235). The data set is described as follows: Inhibitory activity against humanized rabbit Cathepsin K.
The nature of data set [12]: Plasma clearance in rat at 10 mL/kg, po. The class given is ADME, organism-based. The following applies: Sprague-Dawley. In a few lines: as §1
The nature of data set [13]: Oral bioavailability in rats at 10 mL/kg, po. The class given is ADME, organism-based. The settings on record: Sprague-Dawley, rat, in vivo. In a few lines:
as §1

The target in data set [14] is T1, Cathepsin K (Oryctolagus cuniculus, UniProt P43236).
T1 sequence (P43236 whole entry): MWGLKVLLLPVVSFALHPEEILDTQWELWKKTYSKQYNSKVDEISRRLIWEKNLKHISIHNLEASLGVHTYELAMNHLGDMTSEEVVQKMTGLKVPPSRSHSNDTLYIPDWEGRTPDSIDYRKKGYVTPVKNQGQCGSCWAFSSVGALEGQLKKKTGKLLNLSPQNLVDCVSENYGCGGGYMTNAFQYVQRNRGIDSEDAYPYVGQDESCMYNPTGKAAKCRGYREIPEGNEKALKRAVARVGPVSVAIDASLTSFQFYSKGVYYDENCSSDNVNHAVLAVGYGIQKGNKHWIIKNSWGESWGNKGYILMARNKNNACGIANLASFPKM
As to the kind of experiment: Inhibitory activity against rabbit Cathepsin K.

Data set [15] in a line: Half life in rat at 1 mL/kg, iv. The following applies: Sprague-Dawley, in vivo.
A short description of data set [16]: Plasma clearance in rat at 1 mL/kg, iv. The settings on record: Sprague-Dawley.

Sequence of Cathepsin (B and K) (Homo sapiens) (P43235 whole entry, looked up, other chains not shown): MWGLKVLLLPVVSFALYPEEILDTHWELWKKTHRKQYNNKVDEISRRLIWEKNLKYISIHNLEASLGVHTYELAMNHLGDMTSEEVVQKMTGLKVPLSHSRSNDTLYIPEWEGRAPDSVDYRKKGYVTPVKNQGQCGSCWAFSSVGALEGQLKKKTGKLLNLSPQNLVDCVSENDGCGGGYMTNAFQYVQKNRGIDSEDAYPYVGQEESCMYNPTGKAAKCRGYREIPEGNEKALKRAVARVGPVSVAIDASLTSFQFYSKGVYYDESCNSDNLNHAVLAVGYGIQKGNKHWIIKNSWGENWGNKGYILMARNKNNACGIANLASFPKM

Take `CSc1ccc(-c2ccccc2[C@@H]2CCC(F)(F)C[C@H]2C(=O)NCC#N)cc1`: the CL/F in data set [1] was 3.6 mL/min/kg; in data set [4], 17 mL/min/kg; in data set [12], 8.7 mL/min/kg. The bioavailability is 78% in data set [2], 55% in data set [3] and 39% in data set [13]. The values for the Selectivity ratio in [5], in [6] and in data set [8] were 780, over 36000 and 940, respectively. For the same compound, the figures for the pIC50 in the data set filed under Oryctolagus cuniculus, against Cathepsin K [11] and against Cathepsin K [14] were 7.80, 9.55 and 9.49, respectively. Moreover, the half-life in data set [7] is 900 min; in [9] it was 210 min; in data set [10] it was 528 min.
On to `CSc1ccc(-c2ccccc2[C@@H]2CCCC[C@H]2C(=O)NCC#N)cc1` (racemic), for which the half-life in data set [15] came out at 44 min. Also, in [16], the clearance was determined as 35 mL/min/kg. Also, the Selectivity ratio in data set [5] is 2800; in [6], over 3800; in data set [8], over 3800. In addition, the negative logarithm of the IC50 (pIC50) against Cathepsin K [11] was 8.59.
Take `CSc1ccc(-c2ccccc2C2CCC(F)CC2C(=O)NCC#N)cc1` (racemic; form 1): the bioavailability in data set [2] is 28%; in [13] it was 88%. Further, the CL/F in [4] was determined as 21 mL/min/kg; in [12], 25 mL/min/kg. For the same compound, the half-life in data set [9] was 90 min; in [10] it was 48 min. For the same compound, the pIC50 against Cathepsin K [11] is 8.38; at Cathepsin K [14], 8.43.
